Experiment [1] deals with Protein kinase C alpha type (Homo sapiens, UniProt P17252). Briefly: Displacement of [20-3H]phorbol 12,13-dibutyrate from PKCalpha (unknown origin) in the presence of porcine brain phosphatidylserine by scintillation counting. Put shortly: (§1)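 Competitive binding against bound [20-3H]PDBu with 100 μg/ml phosphatidylserine present. Each curve used six ligand concentrations, each measured in triplicate. IC50 was obtained by least-squares fit of a theoretical sigmoidal competition curve. Ki was calculated from IC50 after correcting for competition by [3H]PDBu. Values are mean ± SE of at least three independent experiments.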

Experiment [2] has as its target T1, Protein kinase C epsilon type (Homo sapiens, UniProt Q02156).
T1 sequence (Q02156 whole entry): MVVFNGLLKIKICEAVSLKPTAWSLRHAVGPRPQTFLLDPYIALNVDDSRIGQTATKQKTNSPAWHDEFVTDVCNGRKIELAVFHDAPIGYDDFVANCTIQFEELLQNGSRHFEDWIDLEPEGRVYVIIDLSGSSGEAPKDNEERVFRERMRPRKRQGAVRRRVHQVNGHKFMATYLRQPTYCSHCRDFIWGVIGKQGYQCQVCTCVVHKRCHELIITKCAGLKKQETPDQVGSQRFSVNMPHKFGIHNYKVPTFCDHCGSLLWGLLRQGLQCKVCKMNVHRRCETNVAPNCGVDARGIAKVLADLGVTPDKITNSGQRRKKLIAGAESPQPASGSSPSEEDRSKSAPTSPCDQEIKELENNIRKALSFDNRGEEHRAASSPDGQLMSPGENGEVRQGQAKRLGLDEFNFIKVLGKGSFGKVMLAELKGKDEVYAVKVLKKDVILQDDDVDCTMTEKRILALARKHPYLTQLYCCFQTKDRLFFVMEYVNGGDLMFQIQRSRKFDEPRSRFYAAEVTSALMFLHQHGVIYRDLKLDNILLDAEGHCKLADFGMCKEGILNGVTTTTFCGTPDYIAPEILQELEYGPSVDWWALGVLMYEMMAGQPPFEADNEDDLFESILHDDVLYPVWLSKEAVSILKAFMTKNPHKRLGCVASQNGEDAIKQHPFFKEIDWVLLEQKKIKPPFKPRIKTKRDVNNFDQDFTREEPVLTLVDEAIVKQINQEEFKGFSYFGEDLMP
The experiment can be described thus: Displacement of [20-3H]phorbol 12,13-dibutyrate from PKCepsilon (unknown origin) in the presence of porcine brain phosphatidylserine by scintillation counting. Put shortly:
as §1

Experiment [3] concerns the target T2, RAS guanyl-releasing protein 1 (Homo sapiens, UniProt O95267).
T2 sequence (O95267 whole entry): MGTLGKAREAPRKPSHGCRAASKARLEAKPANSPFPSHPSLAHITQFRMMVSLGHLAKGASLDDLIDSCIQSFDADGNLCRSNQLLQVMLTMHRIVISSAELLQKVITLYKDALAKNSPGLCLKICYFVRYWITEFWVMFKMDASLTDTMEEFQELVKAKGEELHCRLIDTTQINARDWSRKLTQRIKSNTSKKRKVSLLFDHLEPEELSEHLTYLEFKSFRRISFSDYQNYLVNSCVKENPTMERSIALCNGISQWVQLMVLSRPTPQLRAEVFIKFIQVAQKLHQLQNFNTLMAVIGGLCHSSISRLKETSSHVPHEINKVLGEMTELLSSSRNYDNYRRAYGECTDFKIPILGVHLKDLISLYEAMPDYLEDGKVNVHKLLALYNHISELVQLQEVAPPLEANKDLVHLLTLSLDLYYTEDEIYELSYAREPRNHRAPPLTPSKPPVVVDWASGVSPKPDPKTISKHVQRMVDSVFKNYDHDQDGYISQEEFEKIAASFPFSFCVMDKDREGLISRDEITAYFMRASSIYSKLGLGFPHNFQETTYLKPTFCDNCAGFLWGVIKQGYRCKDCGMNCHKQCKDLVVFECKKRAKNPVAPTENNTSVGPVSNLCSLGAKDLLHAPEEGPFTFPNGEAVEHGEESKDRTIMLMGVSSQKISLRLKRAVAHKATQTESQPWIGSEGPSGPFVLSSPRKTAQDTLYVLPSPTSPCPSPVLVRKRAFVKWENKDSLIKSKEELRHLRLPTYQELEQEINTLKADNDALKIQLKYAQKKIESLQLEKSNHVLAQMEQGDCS
Briefly: Displacement of [20-3H]phorbol 12,13-dibutyrate from RasGRP1 (unknown origin) in the presence of porcine brain phosphatidylserine by scintillation counting. Put shortly: as §1

The species named for experiment [4] is Homo sapiens. The experiment can be described thus: Selectivity index, ratio of Ki for PKCalpha (unknown origin) to Ki for RasGRP1 (unknown origin).
For experiment [5], the species on record is Homo sapiens. The experiment can be described thus: Selectivity index, ratio of Ki for PKCepsilon (unknown origin) to Ki for RasGRP1 (unknown origin).
Experiment [6] is filed under the species Homo sapiens. The experiment can be described thus: Selectivity index, ratio of Ki for PKCalpha (unknown origin) to Ki for PKCepsilon (unknown origin).

Turning to `CCCC(/C=C1\CC(CO)(COC(=O)c2cn(C)c3ccccc23)OC1=O)CCC` (stereo not drawn), the Ki in experiment [1] was 504 nM; in experiment [2], 295 nM; in experiment [3] it was 133 nM. Also, the Ratio Ki in the experiment filed under Homo sapiens [4] amounted to 3.8; in the experiment filed under Homo sapiens [5], 2.2; in the experiment listed under Homo sapiens [6], 1.7.

As for `Cc1ccc(C#Cc2ccc(C=C3CC(CO)(COC(=O)c4cn(C)c5ccccc45)OC3=O)cc2)cc1` (stereo not drawn), the Ki is 116 nM in experiment [1], 131 nM in experiment [2] and 22.6 nM in experiment [3]. For the same compound, the Ratio Ki in the experiment filed under Homo sapiens [4] stood at 5.1; in the experiment listed under Homo sapiens [5], 5.8; in the experiment filed under Homo sapiens [6], 0.89.

On to `CC(C)CC(C/C=C1\CC(CO)(COC(=O)c2cn(C)c3ccccc23)OC1=O)CC(C)C` (stereo not drawn), for which the Ki in experiment [1] was found to be 73 nM; in experiment [2] it was 27.3 nM; in experiment [3], 31.3 nM. For the same compound, the Ratio Ki in the experiment listed under Homo sapiens [4] turned out to be 2.3; in the experiment listed under Homo sapiens [5], 0.87; in the experiment filed under Homo sapiens [6] it was 2.7.

On to `CCCCCCCCC/C=C1\CC(CO)(COC(=O)c2cn(C)c3ccccc23)OC1=O` (stereo not drawn), for which the Ki in experiment [1] is 106 nM; in experiment [2], 59.6 nM; in experiment [3] it was 63.3 nM. Also, the values for the Ratio Ki in the experiment listed under Homo sapiens [4], in the experiment filed under Homo sapiens [5] and in the experiment listed under Homo sapiens [6] were 1.7, 0.94 and 1.8, respectively.

Consider `CCCC(CCC)C(=O)OCC1(CO)C/C(=C\c2cn(C)c3ccccc23)C(=O)O1` (stereo not drawn), for which the Ki in experiment [1] was 12.9 nM; in experiment [2], 31 nM; in experiment [3], 0.58 nM. The Ratio Ki in the experiment filed under Homo sapiens [4] came to 22; in the experiment listed under Homo sapiens [5] it was 53; in the experiment listed under Homo sapiens [6], 0.42.

As for `Cc1ccc(C#Cc2ccc(/C=C3\CC(CO)(COC(=O)c4cn(C)c5ccccc45)OC3=O)cc2)cc1` (stereo not drawn), the Ki was 257 nM in experiment [1], 119 nM in experiment [2] and 40 nM in experiment [3]. In addition, the figures for the Ratio Ki in the experiment filed under Homo sapiens [4], in the experiment listed under Homo sapiens [5] and in the experiment listed under Homo sapiens [6] were 6.5, 3 and 2.2, respectively.

Regarding `CC(C)CC(C/C=C1/CC(CO)(COC(=O)c2cn(C)c3ccccc23)OC1=O)CC(C)C` (stereo not drawn), the Ki was 83.1 nM in experiment [1], 55 nM in experiment [2] and 22.6 nM in experiment [3]. The results for the Ratio Ki in the experiment listed under Homo sapiens [4], in the experiment listed under Homo sapiens [5] and in the experiment filed under Homo sapiens [6] were 3.7, 2.4 and 1.5, respectively.

Regarding `CC(C)=C1CC(CO)(COC(=O)c2cn(C)c3ccccc23)OC1=O` (stereo not drawn), the Ki was 698 nM in experiment [1], 301 nM in experiment [2] and 666 nM in experiment [3]. For the same compound, the Ratio Ki in the experiment filed under Homo sapiens [4] stood at 1.08; in the experiment listed under Homo sapiens [5] it was 0.45; in the experiment filed under Homo sapiens [6] it was 2.3.

Broadly, the Ki is the equilibrium dissociation constant of an inhibitor or competing ligand from its target.

The values above are taken from ChEMBL document CHEMBL4020707, “Exploring the influence of indololactone structure on selectivity for binding to the C1 domains of PKCα, PKCε, and RasGRP” (Bioorg Med Chem, 2017).
